Measured values reported in ChEMBL document CHEMBL4152296, “Synthesis, biological evaluation and molecular modeling of novel azaspiro dihydrotriazines as influenza virus inhibitors targeting the host factor dihydrofolate reductase (DHFR)” (Eur J Med Chem, 2018).
Activity calls are given as the source filed them. The calls are words filed in the database; no cut-off is given here.

Columns and labels:
[1] = test system: Human coronavirus 229E; experiment: Antiviral activity against Human coronavirus 229E infected in human HEL299 cells assessed as inhibition of virus-induced cytopathic effect after 3 to 6 days by MTS assay; format: functional, organism-based
[2] = test system: Vesicular stomatitis virus; experiment: Antiviral activity against Vesicular stomatitis virus infected in human HEL299 cells assessed as inhibition of virus-induced cytopathic effect after 3 to 6 days by MTS assay; format: functional, organism-based
[3] = test system: Influenza A virus; experiment: Antiviral activity against Influenza A virus (A/Puerto Rico/8/34(H1N1)) infected in MDCK cells assessed as protection against virus-induced reduction in cell viability after 3 to 6 days by MTS assay; format: functional, organism-based; details: A/Puerto Rico/8/1934(H1N1)
Method in brief: (§1)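 MDCK cells seeded at 9000/well and infected one day later (semiconfluent) with 100 CCID50 virus. Medium was FCS-free Ultra MDCK with 2 μg/mL TPCK-trypsin. Serial five-fold compound dilutions (top 100 μM) were added with the virus, followed by 3–6 days at 35 °C. MTS read-out gave % protection versus virus and mock controls. EC50 was interpolated from semi-log curves; mean of two or three experiments.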

[4] = test system: Mammalian orthoreovirus 1; experiment: Antiviral activity against Reovirus-1 infected in African green monkey Vero cells assessed as inhibition of virus-induced cytopathic effect after 3 to 6 days by MTS assay; format: functional, organism-based
[5] = test system: Human alphaherpesvirus 2; experiment: Antiviral activity against Herpes simplex virus type 2 infected in human HEL299 cells assessed as inhibition of virus-induced cytopathic effect after 3 to 6 days by MTS assay; format: functional, organism-based
[6] = test system: Vaccinia virus; experiment: Antiviral activity against Vaccinia virus infected in human HEL299 cells assessed as inhibition of virus-induced cytopathic effect after 3 to 6 days by MTS assay; format: functional, organism-based; details: Orthopoxvirus vaccinia
[7] = test system: Yellow fever virus; experiment: Antiviral activity against Yellow fever virus infected in African green monkey Vero cells assessed as inhibition of virus-induced cytopathic effect after 3 to 6 days by MTS assay; format: functional, organism-based
[8] = test system: Respiratory syncytial virus; experiment: Antiviral activity against Respiratory syncytial virus Long infected in human HeLa cells assessed as inhibition of virus-induced cytopathic effect after 3 to 6 days by MTS based microscopy; format: functional, organism-based
[9] = test system: Human alphaherpesvirus 1; experiment: Antiviral activity against Herpes simplex virus type 1 infected in human HEL299 cells assessed as inhibition of virus-induced cytopathic effect after 3 to 6 days by MTS assay; format: functional, organism-based
[10] = test system: Vero; experiment: Cytotoxicity against African green monkey Vero cells assessed as reduction in cell viability measured after 3 to 6 days by MTS assay; format: cell-based; details: chlorocebus sabaeus
[11] = test system: Influenza B virus; experiment: Antiviral activity against Influenza B virus B/Ned/537/05 infected in MDCK cells assessed as protection against virus-induced reduction in cell viability after 3 to 6 days by MTS assay; format: functional, organism-based; details: B/Ned/537/05, MDCK; method in brief: as §1
[12] = Cytotoxicity against MDCK cells assessed as alterations in normal cell morphology measured after 3 to 6 days by microscopic analysis; format: cell-based, Canis lupus familiaris; details: dog
Method in brief: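 Uninfected MDCK cultures in FCS-free Ultra MDCK medium with trypsin received five-fold compound dilutions (up to […]) for 3–6 days at 35 °C. Microscopy scored morphology, and MCC was taken as the lowest concentration causing minimal rounding, shrinking or lysis.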

[13] = test system: Coxsackievirus B4; experiment: Antiviral activity against Coxsackie B4 virus infected in human HeLa cells assessed as inhibition of virus-induced cytopathic effect after 3 to 6 days by MTS assay; format: functional, organism-based
[14] = test system: MDCK; experiment: Cytotoxicity against MDCK cells assessed as reduction in cell viability measured after 3 to 6 days by MTS assay; format: cell-based, Canis lupus familiaris; details: dog
Method in brief: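 Mock-infected MDCK plates were run in parallel (FCS-free Ultra MDCK medium with TPCK-trypsin) with serial five-fold dilutions up to […], 35 °C for 3–6 days. CC50 was interpolated from semi-log dose-response curves; mean of two or three experiments.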

[15] = test system: Human respirovirus 3; experiment: Antiviral activity against Parainfluenza virus 3 infected in African green monkey Vero cells assessed as inhibition of virus-induced cytopathic effect after 3 to 6 days by MTS assay; format: functional, organism-based
[16] = test system: Human immunodeficiency virus; experiment: Antiviral activity against HIV; format: functional, organism-based
[17] = test system: Sindbis virus; experiment: Antiviral activity against Sindbis virus infected in African green monkey Vero cells assessed as inhibition of virus-induced cytopathic effect after 3 to 6 days by MTS assay; format: functional, organism-based
[18] = test system: Punta Toro virus; experiment: Antiviral activity against Punta Toro virus infected in African green monkey Vero cells assessed as inhibition of virus-induced cytopathic effect after 3 to 6 days by MTS assay; format: functional, organism-based
[19] = Cytotoxicity against human HeLa cells assessed as alterations in normal cell morphology measured after 3 to 6 days by microscopic analysis; format: cell-based
Method in brief: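 Mock-infected HeLa cultures in 2% FCS medium received serial five-fold dilutions […] for 3–6 days at 37 °C. MCC was the lowest concentration giving microscopically visible minimal change in cell morphology (rounding, shrinking, lysis).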

[20] = test system: Human adenovirus 2; experiment: Antiviral activity against Human adenovirus type 2 infected in human HEL299 cells assessed as inhibition of virus-induced cytopathic effect after 3 to 6 days by MTS assay; format: functional, organism-based

SMILES	Activity [1]	Activity [2]	EC50 [3]	Activity [4]	Activity [5]	Activity [6]	Activity [7]	EC50 [8]	Activity [9]	Activity [10]	EC50 [11]	MCC [12]	Activity [13]	CC50 [14]	Activity [15]	Activity [16]	Activity [17]	Activity [18]	MCC [19]	Activity [20]
COc1cccc(N2C(N)=NC(N)=NC23CCNCC3)c1	inactive	inactive	> 100 µM	inactive	inactive	inactive	inactive	> 100 µM	inactive	Non-Toxic	> 100 µM	> 100 µM	inactive	> 100 µM	inactive	inactive	inactive	inactive	> 100 µM	inactive
Cl.NC1=NC2(CCCN(Cc3ccccc3)C2)N(c2ccccc2)C(N)=N1 (stereo not given)	inactive	inactive	> 100 µM	inactive	inactive	inactive	inactive	> 100 µM	inactive	Non-Toxic	> 100 µM	> 100 µM	inactive	> 100 µM	inactive	inactive	inactive	inactive	> 100 µM	inactive
CCCN1C(N)=NC(N)=NC12CCN(S(=O)(=O)CCC)CC2	inactive	inactive	> 100 µM	inactive	inactive	inactive	inactive	> 100 µM	inactive	Non-Toxic	> 100 µM	> 100 µM	inactive	> 100 µM	inactive	inactive	inactive	inactive	> 100 µM	inactive
CC(C)(C)OC(=O)N1CCC2(CC1)N=C(N)N=C(N)N2c1cccc(Cl)c1	inactive	inactive	11 µM	inactive	inactive	inactive	inactive	> 100 µM	inactive	Non-Toxic	24 µM	≥ 20 µM	inactive	> 100 µM	inactive	inactive	inactive	inactive	> 100 µM	inactive
COCCN1C(N)=NC(N)=NC12CCN(C(=O)Nc1ccc(OC)cc1)CC2	inactive	inactive	> 100 µM	inactive	inactive	inactive	inactive	> 100 µM	inactive	Non-Toxic	> 100 µM	> 100 µM	inactive	> 100 µM	inactive	inactive	inactive	inactive	> 100 µM	inactive
NC1=NC2(CCN(C(=O)c3ccc4ccccc4c3)CC2)N(c2cccc(Cl)c2)C(N)=N1	inactive	inactive	28 µM	inactive	inactive	inactive	inactive	> 100 µM	inactive	Non-Toxic	4 µM	≥ 4 µM	inactive	> 100 µM	inactive	inactive	inactive	inactive	≥ 100 µM	inactive
CCCN1C(N)=NC(N)=NC12CCN(C(=O)C1CC1)CC2	inactive	inactive	> 100 µM	inactive	inactive	inactive	inactive	> 100 µM	inactive	Non-Toxic	> 100 µM	> 100 µM	inactive	> 100 µM	inactive	inactive	inactive	inactive	> 100 µM	inactive
CCCN1C(N)=NC(N)=NC12CCN(C(=O)NCCC(=O)OCC)CC2	inactive	inactive	> 100 µM	inactive	inactive	inactive	inactive	> 100 µM	inactive	Non-Toxic	> 100 µM	> 100 µM	inactive	> 100 µM	inactive	inactive	inactive	inactive	> 100 µM	inactive
CCCCC(=O)N1CCC2(CC1)N=C(N)N=C(N)N2c1cccc(OC)c1	inactive	inactive	> 100 µM	inactive	inactive	inactive	inactive	> 100 µM	inactive	Non-Toxic	28 µM	≥ 100 µM	inactive	> 100 µM	inactive	inactive	inactive	inactive	> 100 µM	inactive
COCCN1C(N)=NC(N)=NC12CCN(C(=O)C1CC1)CC2	inactive	inactive	> 100 µM	inactive	inactive	inactive	inactive	> 100 µM	inactive	Non-Toxic	> 100 µM	> 100 µM	inactive	> 100 µM	inactive	inactive	inactive	inactive	> 100 µM	inactive
